Results reported in ChEMBL document CHEMBL4184168, “Anticancer activities of emetine prodrugs that are proteolytically activated by the prostate specific antigen (PSA) and evaluation of in vivo toxicity of emetine derivatives” (Bioorg Med Chem, 2017).
Activity calls are given as the source filed them. The rule behind the calls is not given here.

Legend:
[1] = Toxicity in iv dosed Balb/C mouse; type: organism-based; conditions: in vivo
Outline: (§1)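 Male Balb/c mice, eight weeks old, about 25 g. Single IV bolus of 200 μL, doses ranging from 8 to 100 mg/kg, in 1% DMSO/saline or 10% cremophor/saline; vehicle-only controls. Each dose tested in triplicate. Mice watched for convulsions, death and behaviour after injection to set the maximum tolerated dose.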

Mus musculus [2] = assay: Toxicity in Balb/C mouse assessed death at >32 mg/kg, iv; type: organism-based; conditions: in vivo
Mus musculus [3] = assay: Toxicity in Balb/C mouse assessed as mortality at >100 mg/kg, iv; type: organism-based; conditions: in vivo; outline: as §1
Mus musculus [4] = assay: Toxicity in Balb/C mouse at >100 mg/kg, iv; type: organism-based; conditions: in vivo; outline: as §1
Mus musculus [5] = assay: Toxicity in Balb/C mouse assessed as change in behavior at >100 mg/kg, iv; type: organism-based; conditions: in vivo; outline: as §1
LNCaP = assay: Antiproliferative activity against human LNCAP cells expressing PSA at 10000 nM after 3 days by MTT assay; type: functional, cell-based
Outline: (§2)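 LNCaP seeded at 5 × 10^3 cells/well; PC3, CWR22Rv1 and MDA-MB-231 at 2.5 × 10^3. The first three were grown in RPMI and MDA-MB-231 in DMEM, each with 10% FBS. After 24 h attachment, cells got final 10, 50, 100, 1000 or 10,000 nM (0.1% DMSO) in eight replicates. Viable cells by MTT on day 0, 3 and 5, A570 corrected at 650 nm. Experiments run at least twice.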

PC-3 = assay: Antiproliferative activity against human PC3 cells at 10000 nM after 3 days by MTT assay; type: functional, cell-based; outline: as §2
Mus musculus [6] = assay: Toxicity in Balb/C mouse at 32 mg/kg, iv; type: organism-based; conditions: in vivo
Mus musculus [7] = assay: Toxicity in Balb/C mouse assessed as convulsion at 16 mg/kg, iv up to 1 min; type: organism-based; conditions: in vivo; outline: as §1
Mus musculus [8] = assay: Toxicity in Balb/C mouse assessed as death at 16 mg/kg, iv up to 1 min; type: organism-based; conditions: in vivo; outline: as §1

Compound | MTD [1] | Activity (Mus musculus [3]) | Activity (Mus musculus [5]) | further results
CC[C@H]1CN2CCc3cc(OC)c(OC)cc3[C@@H]2C[C@@H]1C[C@@H]1c2cc(OC)c(OC)cc2CCN1C(=O)OCc1ccc(NC(=O)[C@@H]2CCCN2C(=O)[C@H](C)N)cc1 | 32 mg/kg | – | – | Activity (Mus musculus [2]): Toxic
CC[C@H]1CN2CCc3cc(OC)c(OC)cc3[C@@H]2C[C@@H]1C[C@@H]1c2cc(OC)c(OC)cc2CCN1C(=O)OCc1ccc([N+](=O)[O-])cc1 | > 64 mg/kg | Non-Toxic | Non-Toxic | Activity (Mus musculus [4]): Non-Toxic
CC[C@H]1CN2CCc3cc(OC)c(OC)cc3[C@@H]2C[C@@H]1C[C@@H]1c2cc(OC)c(OC)cc2CCN1C(=O)/C=C(/CC(=O)O)C(=O)O | > 100 mg/kg | Non-Toxic | Non-Toxic | –
CC[C@@H]1C[C@@H](C[C@@H]2c3cc(OC)c(OC)cc3CCN2C(=O)OCc2ccc(NC(=O)[C@H](CC(C)C)NC(=O)[C@H](CO)NC(C)=O)cc2)[C@H]2c3cc(OC)c(OC)cc3CCN2C1 | – | – | – | Activity (LNCaP): Active; Activity (PC-3): Active
CC[C@H]1CN2CCc3cc(OC)c(OC)cc3[C@@H]2C[C@@H]1C[C@@H]1c2cc(OC)c(OC)cc2CCN1C(=O)/C(C)=C(/C)C(=O)O | – | – | – | Activity (Mus musculus [6]): Toxic
CC[C@H]1CN2CCc3cc(OC)c(OC)cc3[C@@H]2C[C@@H]1C[C@@H]1c2cc(OC)c(OC)cc2CCN1C(=O)/C=C(/C)C(=O)O | > 100 mg/kg | Non-Toxic | Non-Toxic | –
CC[C@H]1CN2CCc3cc(OC)c(OC)cc3[C@@H]2C[C@@H]1C[C@@H]1c2cc(OC)c(OC)cc2CCN1C(=S)[S-].[Na+] | > 100 mg/kg | Non-Toxic | Non-Toxic | –
CC[C@H]1CN2CCc3cc(OC)c(OC)cc3[C@@H]2C[C@@H]1C[C@@H]1c2cc(OC)c(OC)cc2CCN1C(=O)[C@@H]1CCCN1C(=O)[C@H](C)N | – | – | – | Activity (Mus musculus [7]): Toxic; Activity (Mus musculus [8]): Toxic
